Experimental findings from PubChem BioAssay AID651945 (The Scripps Research Institute Molecular Screening Center, 2012) are described below.

In the experiment the target is Heat shock 70 kDa protein 1A (Homo sapiens) (UniProt P0DMV8). As to the kind of experiment: Hsp70 mRNA induction by activators, late-stage follow-up, orthogonal assay, cell-based, fluorescence, HeLa (AID 651945). The note with it: qRT-PCR, 4 h, at 10 µM, stronger effect = higher value. The method in brief: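 Material: HeLa cells; control set: DMSO vehicle baseline; medium: HEPES-buffered DMEM, 10% FBS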
Heat shock 70 kDa protein 1A (Homo sapiens), sequence (P0DMV8 whole entry, looked up): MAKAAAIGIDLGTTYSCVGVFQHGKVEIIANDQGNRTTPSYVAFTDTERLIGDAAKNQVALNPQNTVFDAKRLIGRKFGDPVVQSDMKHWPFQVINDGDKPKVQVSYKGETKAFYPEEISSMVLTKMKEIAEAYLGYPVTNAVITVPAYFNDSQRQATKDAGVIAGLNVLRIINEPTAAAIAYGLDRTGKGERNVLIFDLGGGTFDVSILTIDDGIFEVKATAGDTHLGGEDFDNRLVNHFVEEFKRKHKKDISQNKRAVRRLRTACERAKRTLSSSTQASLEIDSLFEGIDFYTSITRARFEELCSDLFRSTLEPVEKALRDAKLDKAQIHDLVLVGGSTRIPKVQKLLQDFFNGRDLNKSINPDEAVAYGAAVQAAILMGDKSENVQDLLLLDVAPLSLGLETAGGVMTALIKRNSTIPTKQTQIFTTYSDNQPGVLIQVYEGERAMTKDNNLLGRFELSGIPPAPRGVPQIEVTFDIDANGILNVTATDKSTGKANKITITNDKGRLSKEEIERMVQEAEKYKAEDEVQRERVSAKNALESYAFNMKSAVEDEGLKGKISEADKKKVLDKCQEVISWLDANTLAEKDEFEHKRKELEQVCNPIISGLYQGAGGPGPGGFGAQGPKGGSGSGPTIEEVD

With `COc1ccc(/C=C/C=C2C(=O)NC(=O)NC2=O)cc1`, the fold change is 2.4.
